Molecules are shown by their SMILES.

Among the data in ChEMBL document CHEMBL1153617, “Synthesis of new acridines and hydrazones derived from cyclic beta-diketone for cytotoxic and antiviral evaluation” (2009) are Activity values, retold here.

Holding throughout (set-up): scale not given: the % may be the effect or the level left
For one assay, the system named is HepG2. The assay is described as follows: Cytotoxicity against human HepG2 cells assessed as reduction in cell growth at 10 umol/ml after 24 hrs by MTT assay relative to control. It counts as functional. Summed up: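 HepG2 grown in RPMI-1640 with 10% FCS. Cells taken at ~80% confluence, seeded 3×10³/well, incubated overnight at 37 °C, 5% CO₂. Compound exposure 24 h. Then PBS wash and MTT (0.5 mg/ml) for 4 h. Crystals dissolved in DMSO, OD read at 570 nm (reference 690 nm). Reported as % reduction in cell growth versus untreated control.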

Assay [1] concerns Hepatovirus A. The assay is described as follows: Antiviral activity against HAV MBB in human HepG2 cells assessed as reduction in viral titer at 10 ug/ml by plaque reduction assay. It counts as functional, Human hepatitis A virus Hu/Northern Africa/MBB/1978. Summed up:
(§1)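 HAV pre-mixed with compound (10 or 20 µg/10⁵ cells; virus at 10⁴ PFU/ml final), held overnight at 4 °C. Mixture inoculated onto HepG2 monolayers grown 2 days at 37 °C, then 1 h contact. Overlay of MEM with 1% agarose, incubated at 37 °C until plaques formed. Formalin-fixed, crystal violet-stained. Plaques counted; % reduction calculated against untreated virus control.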

Assay [2] has as its system Hepatovirus A. The assay is described as follows: Antiviral activity against HAV MBB in human HepG2 cells assessed as reduction in viral titer at 20 ug/ml by plaque reduction assay. It counts as functional, Human hepatitis A virus Hu/Northern Africa/MBB/1978. In a few lines: as §1
(In a plaque reduction assay, fewer plaques than in the control indicate reduced infectivity or spread.)

Turning to `CC1(C)CC(=O)C=C(NCC(=O)N/N=C\c2ccc(Br)cc2)C1`, the Activity with HepG2 was 40.06%; in the assay on Hepatovirus A [1], 43.3%; in the assay with Hepatovirus A [2], 27.3%.
On to `CC1(C)CC(=O)C=C(NCc2nnc(S)n2-c2ccccc2)C1`, for which the Activity was found to be 35.64% in the assay on HepG2, 28.3% with Hepatovirus A [1] and 30.1% in the assay on Hepatovirus A [2].
Turning to `NC12CC3CC(CC(C3)C1)C2` [AMANTADINE], the Activity with Hepatovirus A [1] was found to be 30.1%; in the assay with Hepatovirus A [2], 45.2%.
Take `COc1ccc(/C=N\NC(=O)CNC2=CC(=O)CC(C)(C)C2)cc1`: the Activity in the assay with HepG2 is on record as 16.99%; in the assay with Hepatovirus A [1], 24.5%; in the assay on Hepatovirus A [2] it was 36.2%.
In the case of `CC1(C)CC(=O)C=C(NCC(=O)N/N=C\c2ccc(Cl)cc2)C1`, the Activity in the assay on Hepatovirus A [1] stood at 57.5%; in the assay on Hepatovirus A [2] it was 60.3%.
As for `CC1(C)CC(=O)C=C(NCC(=O)NNC(=S)Nc2ccccc2)C1`, the values for the Activity with HepG2, in the assay on Hepatovirus A [1] and with Hepatovirus A [2] were 54.84%, 18.8% and 39.6%, respectively.
For `CCOC(=O)CN1C2=C(C(=O)CC(C)(C)C2)C(c2ccccc2)C2=C1CC(C)(C)CC2=O`, the Activity was determined as 3.32% in the assay with HepG2, 37.7% in the assay with Hepatovirus A [1] and 60.3% in the assay on Hepatovirus A [2].
Regarding `CC1(C)CC(=O)C=C(NCC(=O)NN)C1`, the Activity is listed as 57.4% in the assay with HepG2, 33.9% in the assay with Hepatovirus A [1] and 34.9% in the assay with Hepatovirus A [2].
Take `CCOC(=O)CN1C2=C(C(=O)CC(C)(C)C2)C(c2ccc(Br)cc2)C2=C1CC(C)(C)CC2=O`: the Activity in the assay with HepG2 amounted to 49.17%; with Hepatovirus A [1], 47.1%; in the assay with Hepatovirus A [2], 52.8%.
For `CC1(C)CC(=O)C=C(NCC(=O)N/N=C\c2ccc(O)cc2)C1`, the Activity with HepG2 is on record as 40.32%; in the assay on Hepatovirus A [1] it was 9.4%; in the assay with Hepatovirus A [2], 15%.
In the same order, the values of `CCOC(=O)CN1C2=C(C(=O)CC(C)(C)C2)C(c2ccc(Cl)cc2)C2=C1CC(C)(C)CC2=O` are 54.14%, 30.1% and 47.1%.
For `CC1(C)CC(=O)C=C(NCC(=O)N/N=C\c2ccccc2)C1`, the figures for the Activity in the assay on Hepatovirus A [1] and in the assay on Hepatovirus A [2] were 56.6% and 58.4%, respectively.
Take `CC1(C)CC(=O)C=C(NCc2nnc(Nc3ccccc3)s2)C1`: the values for the Activity in the assay with Hepatovirus A [1] and with Hepatovirus A [2] were 45.2% and 49%, respectively.
For the compound `CCOC(=O)CN1C2=C(C(=O)CC(C)(C)C2)C(c2ccc(OC)cc2)C2=C1CC(C)(C)CC2=O`, the values for the Activity in the assay with HepG2, with Hepatovirus A [1] and with Hepatovirus A [2] were 37.99%, 24.5% and 45.2%, respectively.
Regarding `CC1(C)CC(=O)C=C(NCC(=O)N/N=C\c2ccc([N+](=O)[O-])cc2)C1`, the Activity was 39.6% in the assay with Hepatovirus A [1] and 43.3% in the assay with Hepatovirus A [2].
Take `CCOC(=O)CNC1=CC(=O)CC(C)(C)C1`: the results for the Activity in the assay on HepG2, in the assay on Hepatovirus A [1] and in the assay on Hepatovirus A [2] were 50%, 5.6% and 15%, respectively.
With `CCOC(=O)CN1C2=C(C(=O)CC(C)(C)C2)C(c2ccc(O)cc2)C2=C1CC(C)(C)CC2=O`, the Activity is 54.7% in the assay with HepG2, 30.1% in the assay with Hepatovirus A [1] and 48.1% with Hepatovirus A [2].
With `CC1(C)CC(=O)C=C(NCC(=O)NNC(=O)NCCCl)C1`, the Activity in the assay with HepG2 came out at 58.29%; in the assay on Hepatovirus A [1] it was 42.4%; in the assay with Hepatovirus A [2] it was 40.5%.
